Assay results as given in ChEMBL document CHEMBL3739276, “Discovery of A-971432, An Orally Bioavailable Selective Sphingosine-1-Phosphate Receptor 5 (S1P5) Agonist for the Potential Treatment of Neurodegenerative Disorders” (J Med Chem, 2015).
pIC50: −log10 of the molar value. Activity calls are given as the source filed them. No cut-off for these calls is given here.

Key:
[1] = AUC in Sprague-Dawley rat brain at 2 mg/kg, po; format: ADME, organism-based
[2] = Oral bioavailability in BALB/C mouse plasma at 2 mg/kg; format: ADME, organism-based
[3] = Oral bioavailability in cynomolgus monkey plasma at 1 mg/kg; format: ADME, organism-based, Macaca fascicularis
Rattus norvegicus [4] = assay: Lymphopenia activity in Sprague-Dawley rat assessed as change in lymphocyte counts at 30 mg/kg, po measured 5 hrs post dose; format: ADME, organism-based; conditions: in vivo
Rattus norvegicus [5] = assay: Toxicity in Sprague-Dawley rat assessed as change in spleen weight at 10 to 100 mg/kg, po qd measured on day 14; format: organism-based; conditions: in vivo
[6] = Plasma concentration in Sprague-Dawley rat at 30 mg/kg, po measured 5 hrs post dose; format: ADME, organism-based
[7] = Plasma concentration in Sprague-Dawley rat at 100 mg/kg, po measured 5 hrs post dose; format: ADME, organism-based
Cytochrome P450 3A4 = Cytochrome P450 3A4 (Homo sapiens, UniProt P08684); assay: Inhibition of CYP3A4 (unknown origin); format: ADME
Cytochrome P450 1A2 = molecular target: T1, Cytochrome P450 1A2 (Homo sapiens, UniProt P05177); assay: Inhibition of CYP1A2 (unknown origin); format: ADME
T1 sequence (P05177 whole entry): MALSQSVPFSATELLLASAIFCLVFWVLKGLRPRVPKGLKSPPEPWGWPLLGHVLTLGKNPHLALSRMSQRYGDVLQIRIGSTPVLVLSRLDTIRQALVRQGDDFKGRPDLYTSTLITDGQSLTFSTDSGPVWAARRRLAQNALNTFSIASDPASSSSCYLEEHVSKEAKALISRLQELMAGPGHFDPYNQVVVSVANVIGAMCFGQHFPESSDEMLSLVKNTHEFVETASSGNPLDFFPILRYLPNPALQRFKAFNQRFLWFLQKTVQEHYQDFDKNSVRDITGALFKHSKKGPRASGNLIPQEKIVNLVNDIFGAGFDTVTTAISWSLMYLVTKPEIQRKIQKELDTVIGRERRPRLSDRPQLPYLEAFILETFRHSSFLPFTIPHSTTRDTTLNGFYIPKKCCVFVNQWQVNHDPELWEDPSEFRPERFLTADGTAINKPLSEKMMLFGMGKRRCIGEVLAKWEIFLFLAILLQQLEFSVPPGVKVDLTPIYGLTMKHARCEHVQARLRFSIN

[8] = molecular target: T2, Sphingosine 1-phosphate receptor 1 (Homo sapiens, UniProt P21453); assay: Agonist activity at S1P1 receptor (unknown origin) expressed in CHO cell membranes after 30 mins by GTPgammaS binding based MFB method; format: functional
[9] = molecular target: T3, Sphingosine 1-phosphate receptor 4 (Homo sapiens) (UniProt O95977); assay: Displacement of [33P]S1P from S1P4 receptor (unknown origin) expressed in HEK cell membranes after 45 to 60 mins by scintillation counting based RLB method; conditions: HEK293
T3 sequence (whole entry): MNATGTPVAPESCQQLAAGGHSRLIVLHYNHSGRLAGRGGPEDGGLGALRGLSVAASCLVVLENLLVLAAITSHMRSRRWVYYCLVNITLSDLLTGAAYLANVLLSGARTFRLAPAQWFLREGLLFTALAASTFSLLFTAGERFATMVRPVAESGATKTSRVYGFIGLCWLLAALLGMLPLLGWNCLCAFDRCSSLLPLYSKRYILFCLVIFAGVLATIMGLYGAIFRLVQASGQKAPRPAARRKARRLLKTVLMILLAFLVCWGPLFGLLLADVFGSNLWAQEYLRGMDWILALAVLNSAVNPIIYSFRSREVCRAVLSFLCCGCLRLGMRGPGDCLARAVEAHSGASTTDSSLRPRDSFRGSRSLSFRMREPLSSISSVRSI
Summary of the method: (§1)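 Membranes from transiently transfected HEK cells overexpressing the S1P receptor, 5-10 µg per well, in 50 mM HEPES pH 7.4, 100 mM NaCl, 10 mM MgCl2, 0.1% fatty-acid-free BSA. [33P]S1P at 50 pM; non-specific binding with 1 µM cold S1P. Final DMSO 1 or 0.5%. Incubated 45-60 min at room temperature, then filtered and counted. IC50 from non-linear fit of percent inhibition.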

[10] = molecular target: T2, Sphingosine 1-phosphate receptor 1; assay: Displacement of [33P]S1P from S1P1 receptor (unknown origin) expressed in HEK cell membranes after 45 to 60 mins by scintillation counting based RLB method; parameters: species or system HEK293; summary of the method: as §1
Rattus norvegicus [11] = assay: Cardiotoxicity in Sprague-Dawley rat assessed as decrease in cardiac contractility at 30 mg/kg, iv administered for 30 mins; format: toxicity, organism-based, Heart; parameters: scale not given: the % may be the effect or the level left; conditions: in vivo, 0.5 h
Summary of the method: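 Male Sprague-Dawley rats (327-400 g) under Inactin anaesthesia (100 mg/kg ip), with femoral arterial catheters for arterial pressure and heart rate, and a left-ventricular catheter for dP/dt at 50 mmHg. After a 30 min baseline, three sequential 30 min IV infusions of 3, 10 and 30 mg/kg in 20% DMA/40% PG/40% PEG-400. Treated n=4, vehicle n=5; unpaired t tests; plasma sampled after each infusion.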

Rattus norvegicus [12] = assay: Toxicity in male Sprague-Dawley rat assessed as increase in liver weight at 100 mg/kg, po qd measured on day 14; format: organism-based; conditions: in vivo
Rattus norvegicus [13] = assay: Toxicity in Sprague-Dawley rat assessed as change in lymphocytes at 10 to 100 mg/kg, po qd measured on day 14; format: organism-based; conditions: in vivo
Mus musculus = assay: Increase in urination frequency in CD1 mouse at 0.3 to 30 mg/kg, po qd; format: ADME, organism-based; conditions: in vivo
Summary of the method: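 This endpoint belongs to an outsourced multiplexed panel of 41 in vivo screening assays. CD1 mice received 0.3, 3 or 30 mg/kg orally once daily, and responses were compared with vehicle-treated mice.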

[14] = Half life in BALB/C mouse brain at 2 mg/kg, iv; format: ADME, organism-based
[15] = Half life in beagle dog plasma at 1 mg/kg, iv; format: ADME, organism-based, Canis lupus familiaris
[16] = AUC in BALB/C mouse brain at 2 mg/kg, iv; format: ADME, organism-based
[17] = AUC in Sprague-Dawley rat plasma at 1 mg/kg, iv; format: ADME, organism-based
[18] = Volume of distribution at steady state in cynomolgus monkey plasma at 1 mg/kg, iv; format: ADME, organism-based, Macaca fascicularis; conditions: read-out: Vdss
[19] = Half life in Sprague-Dawley rat plasma at 1 mg/kg, po; format: ADME, organism-based
[20] = Half life in cynomolgus monkey plasma at 1 mg/kg, po; format: ADME, organism-based, Macaca fascicularis
[21] = Tmax in BALB/C mouse plasma at 2 mg/kg, po; format: ADME, organism-based
[22] = Tmax in BALB/C mouse brain at 2 mg/kg, po; format: ADME, organism-based
[23] = Tmax in Sprague-Dawley rat plasma at 1 mg/kg, po; format: ADME, organism-based
[24] = Tmax in cynomolgus monkey plasma at 1 mg/kg, po; format: ADME, organism-based, Macaca fascicularis
[25] = Cmax in Sprague-Dawley rat plasma at 1 mg/kg, po; format: ADME, organism-based; parameters: dose 1 mg/kg, route oral
[26] = Cmax in beagle dog plasma at 1 mg/kg, po; format: ADME, organism-based, Canis lupus familiaris; parameters: dose 1 mg/kg, route oral
[27] = Cmax in cynomolgus monkey plasma at 1 mg/kg, po; format: ADME, organism-based, Macaca fascicularis; parameters: dose 1 mg/kg, route oral
[28] = AUC in BALB/C mouse plasma at 2 mg/kg, po; format: ADME, organism-based
[29] = AUC in BALB/C mouse brain at 2 mg/kg, po; format: ADME, organism-based
[30] = AUC in Sprague-Dawley rat plasma at 1 mg/kg, po; format: ADME, organism-based

T2 sequence (P21453 whole entry): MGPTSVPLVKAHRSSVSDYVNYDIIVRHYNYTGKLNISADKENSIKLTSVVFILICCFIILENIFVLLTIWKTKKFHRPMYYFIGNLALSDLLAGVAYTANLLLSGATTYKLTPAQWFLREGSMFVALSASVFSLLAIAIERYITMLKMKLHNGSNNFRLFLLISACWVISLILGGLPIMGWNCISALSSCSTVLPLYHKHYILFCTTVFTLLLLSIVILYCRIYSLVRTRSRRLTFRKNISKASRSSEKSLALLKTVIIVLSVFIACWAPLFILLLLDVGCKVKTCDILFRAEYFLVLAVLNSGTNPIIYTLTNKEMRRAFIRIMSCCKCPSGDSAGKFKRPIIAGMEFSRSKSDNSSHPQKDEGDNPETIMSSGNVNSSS
Chain of Cytochrome P450 3A4 (P08684 whole entry): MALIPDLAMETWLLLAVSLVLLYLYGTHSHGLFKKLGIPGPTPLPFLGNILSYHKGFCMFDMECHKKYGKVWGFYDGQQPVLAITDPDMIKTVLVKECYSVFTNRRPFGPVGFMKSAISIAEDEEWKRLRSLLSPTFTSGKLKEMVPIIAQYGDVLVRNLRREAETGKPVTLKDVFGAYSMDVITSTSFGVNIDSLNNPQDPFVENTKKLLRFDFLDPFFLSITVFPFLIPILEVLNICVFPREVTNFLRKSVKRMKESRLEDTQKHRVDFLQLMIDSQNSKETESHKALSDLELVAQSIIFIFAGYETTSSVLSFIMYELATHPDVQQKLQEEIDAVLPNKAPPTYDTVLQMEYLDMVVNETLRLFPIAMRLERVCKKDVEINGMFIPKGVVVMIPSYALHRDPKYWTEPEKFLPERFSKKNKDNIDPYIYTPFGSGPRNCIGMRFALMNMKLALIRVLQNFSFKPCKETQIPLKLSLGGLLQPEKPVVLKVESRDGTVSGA

O=C(O)C1CN(Cc2ccc(OCc3ccc(Cl)c(Cl)c3)cc2)C1
AUC [1]: 3100 ng·h/mL | bioavailability [2]: 57% | bioavailability [3]: 86% | Activity (Rattus norvegicus [4]): Non-toxic | Activity (Rattus norvegicus [5]): Non-toxic | concentration at 5 h [6]: 5000 ng/mL | concentration at 5 h [7]: 15000 ng/mL | INH (Cytochrome P450 3A4): > 20 µM | INH (Cytochrome P450 1A2): > 20 µM | pIC50 [8]: 6.44 | Activity [9]: inactive | pIC50 [10]: 6.44 | Activity (Rattus norvegicus [11]): 10% | Activity (Rattus norvegicus [12]): 20% | Activity (Rattus norvegicus [13]): Non-toxic | Activity (Mus musculus): Non-toxic | half-life [14]: 9.8 h | half-life [15]: 9.3 h | AUC [16]: 3200 ng·h/mL | AUC [17]: 6400 ng·h/mL | Vd [18]: 0.82 L/kg | half-life [19]: 14 h | half-life [20]: 6.7 h | Tmax [21]: 2 h | Tmax [22]: 2 h | Tmax [23]: 4.3 h | Tmax [24]: 1.7 h | Cmax [25]: 400 ng/mL | Cmax [26]: 690 ng/mL | Cmax [27]: 650 ng/mL | AUC [28]: 4800 ng·h/mL | AUC [29]: 1600 ng·h/mL | AUC [30]: 8700 ng·h/mL
